Hits are enriched below; roughly 3.1% of the tested compounds scored in any of these assays.
ERAP1 inh: blocks human ERAP1 aminopeptidase activity; hit rate 0.15% among 340,000; inhibition, % at 10.7 µM; Q9NZ08; recombinant ERAP1, Leu-AMC fluorescence, 60 min;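 active = mean replicate inhibition of at least 30%, or all replicates individually reaching that 30% level; inactive = mean below 30% and not every replicate reaching it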;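 note: 0% = neutral control wells and 100% = L-leucinethiol positive control wells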
Target sequence (Q9NZ08 whole entry, looked up): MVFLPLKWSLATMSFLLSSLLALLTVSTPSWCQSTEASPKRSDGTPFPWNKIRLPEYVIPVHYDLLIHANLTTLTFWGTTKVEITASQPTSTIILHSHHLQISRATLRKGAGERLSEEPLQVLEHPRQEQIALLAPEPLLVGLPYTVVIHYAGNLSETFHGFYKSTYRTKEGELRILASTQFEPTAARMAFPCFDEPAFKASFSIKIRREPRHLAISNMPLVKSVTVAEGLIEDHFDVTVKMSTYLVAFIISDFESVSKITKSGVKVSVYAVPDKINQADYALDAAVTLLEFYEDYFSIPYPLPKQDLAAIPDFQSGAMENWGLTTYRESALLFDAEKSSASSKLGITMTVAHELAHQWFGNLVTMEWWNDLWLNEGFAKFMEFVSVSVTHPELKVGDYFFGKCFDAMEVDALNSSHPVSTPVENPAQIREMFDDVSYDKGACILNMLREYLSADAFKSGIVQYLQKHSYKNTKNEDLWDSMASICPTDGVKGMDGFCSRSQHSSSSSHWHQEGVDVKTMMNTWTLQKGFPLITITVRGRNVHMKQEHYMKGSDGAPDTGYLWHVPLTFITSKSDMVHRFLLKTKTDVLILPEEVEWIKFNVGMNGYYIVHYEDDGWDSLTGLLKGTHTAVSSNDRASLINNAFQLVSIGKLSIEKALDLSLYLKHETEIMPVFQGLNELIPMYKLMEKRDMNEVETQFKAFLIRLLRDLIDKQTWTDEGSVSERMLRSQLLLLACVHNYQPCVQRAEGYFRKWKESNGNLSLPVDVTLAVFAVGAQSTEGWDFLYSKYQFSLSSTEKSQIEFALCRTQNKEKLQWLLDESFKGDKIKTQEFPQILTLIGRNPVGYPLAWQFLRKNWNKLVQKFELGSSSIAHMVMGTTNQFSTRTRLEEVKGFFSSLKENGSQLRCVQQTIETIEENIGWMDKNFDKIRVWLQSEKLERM
rRNA inh HTS: inhibitors of bacterial rRNA selective over humanized ribosomes | E. coli WT GFP vs humanized-ribosome RFP mutants, fluorescence, 24 h; hits give low values; DMSO median 0, no signal -100 | GFP signal change (wild-type ribosome), % (no concentration beside the values) | hit rate 1.6% among 350,000 | AID 720706;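 active = significant combined selectivity score with lowered wild-type GFP, culture density cut under 30%, mutant RFP and density less affected; inactive = any of these conditions unmet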
CFTR F508del cor: CFTR F508del correction in bronchial cells | CFBE cells, YFP halide quenching; stimulated with forskolin plus potentiator P3; % fluorescence drop versus neutral controls | activity (quench increase), % at 7.58 µM | hit rate 0.36% among 350,000 | AID 720511;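 active = mean added fluorescence quench of at least 8% versus neutral control, with both replicates also reaching 8%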;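 note: cells transiently co-express mutant CFTR-F508del with the halide-sensitive YFP; corrector assay measuring rescue of mutant channel to the surface after 24 h compound exposure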
S100A4 inh HTS: blocks human S100A4 binding to myosin IIA peptide; P26447; S100A4/TAMRA-MyoIIA peptide fluorescence polarization; inhibition, % at 10.7 µM; hit rate 0.14% among 360,000; AID 652163;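 active = mean inhibition of at least 70% across replicates, with every replicate also reaching that level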
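Assay system: human S100A4 monomer with TAMRA-labelled myosin IIA peptide / Buffer or medium: Calcium-containing HEPES buffer, pH 7.2 / Reagent: TAMRA-labelled myosin IIA heavy-chain peptide probe, 5 nM / Compound: one dose per compound / Timing: polarization read 5 min after assay mix addition, stable 5–60 min / Benchmarks: neutral control DMSO, positive control TFP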
SIRT5 inh: inhibitors of human sirtuin-5 desuccinylase. Q9NXA8. Purified SirT5, succinyl-peptide AMC, trypsin-coupled fluorescence. inhibition, % at 15 µM. hit rate 1.1% among 330,000. AID 652115; in the data active = inhibition above about 15%
Starred values were filed as active, the others as inactive.

What do the screens show for `COc1ccccc1N1CCN(C(CNS(=O)(=O)c2cccs2)c2cccnc2)CC1` (stereo not given)?
ERAP1 inh: 4; rRNA inh HTS: -4; CFTR F508del cor: 8.1*; S100A4 inh HTS: 0; SIRT5 inh: 1

Results for Cn1cncc1C#Cc1c(C=O)n(C)c2ccccc12 ?
ERAP1 inh: -7; rRNA inh HTS: -7; CFTR F508del cor: 1; S100A4 inh HTS: 10; SIRT5 inh: -3

What do the screens show for `CCn1c(/C=C/c2ccc(O)cc2)nc2ccccc2c1=O`?
ERAP1 inh: 0; rRNA inh HTS: -13; CFTR F508del cor: -1; S100A4 inh HTS: -3; SIRT5 inh: -3

What do the screens show for `COc1cc(OC)c(C2=NOC(C(=O)N3CCN(C(=O)c4ccco4)CC3)C2)cc1Cl` (stereo not given)?
ERAP1 inh: -1; rRNA inh HTS: -10; CFTR F508del cor: 1; S100A4 inh HTS: -5; SIRT5 inh: 0

What do the screens show for `CC(C)C[C@H](NC(=O)N1CCn2c1nc1ccccc12)C(=O)N1CCCCC1`?
ERAP1 inh: 2; rRNA inh HTS: -3; CFTR F508del cor: -2; S100A4 inh HTS: -14; SIRT5 inh: 0

Results for CSC(=NS(=O)(=O)c1ccc(N)cc1)NS(=O)(=O)c1cccs1 ?
ERAP1 inh: -5; rRNA inh HTS: 3; S100A4 inh HTS: -17; SIRT5 inh: 53*

What do the screens show for `CCC(=O)N1CC2(CCN(Cc3ccc(Cl)cc3)CC2)c2c(n(C)c3cc(OC)ccc23)[C@H]1CO`?
ERAP1 inh: -1; rRNA inh HTS: -2; CFTR F508del cor: 14*; S100A4 inh HTS: -4; SIRT5 inh: -1

What do the screens show for `COc1ccc(-n2c(=O)n(Cc3ccccc3)c(=O)c3[nH]cnc32)cc1`?
ERAP1 inh: 0; rRNA inh HTS: 2; CFTR F508del cor: 2; S100A4 inh HTS: -5; SIRT5 inh: -3

What do the screens show for `O=C(COC(=O)/C=C/c1ccccc1Cl)NC(=O)NCc1ccccc1`?
ERAP1 inh: -1; rRNA inh HTS: 2; CFTR F508del cor: 8.9*; S100A4 inh HTS: 5; SIRT5 inh: -4

How did CCCCOc1nc(N2CCOCC2)nc(C)c1[N+](=O)[O-] do in these assays?
ERAP1 inh: 2; rRNA inh HTS: -6; S100A4 inh HTS: -6; SIRT5 inh: 0

How did O=C(Cc1ccc(NC(=O)C2CCN(C(=O)CCc3ccccc3)CC2)cc1)Nc1cccc(C(=O)N2CCCC2)c1 do in these assays?
ERAP1 inh: 1; rRNA inh HTS: -19; CFTR F508del cor: -3; S100A4 inh HTS: 6; SIRT5 inh: 6

How did COc1ccc(S(=O)(=O)Nc2ccc3c(c2)C(=O)N([C@@H](C)CO)C[C@@H](C)[C@@H](CN(C)C(=O)NC2CCCCC2)O3)cc1 do in these assays?
ERAP1 inh: 4; rRNA inh HTS: -1; CFTR F508del cor: -1; S100A4 inh HTS: -14; SIRT5 inh: -7

Results for C[C@@H]1CN([C@@H](C)CO)C(=O)Cc2cc(NC(=O)Cn3cnnn3)ccc2O[C@H]1CN(C)C(=O)Nc1ccc(C(F)(F)F)cc1 ?
ERAP1 inh: -3; rRNA inh HTS: 1; CFTR F508del cor: 0; S100A4 inh HTS: -10; SIRT5 inh: 4

What do the screens show for `C[C@H](CO)N1C[C@H](C)[C@H](CN(C)C)Oc2cc(C3=CCCC3)ccc2S1(=O)=O`?
ERAP1 inh: -3; rRNA inh HTS: 2; CFTR F508del cor: -2; S100A4 inh HTS: 98*; SIRT5 inh: 5

How did Cc1cc(Cl)cc(C)c1OCCCCCn1ccnc1 do in these assays?
ERAP1 inh: 4; rRNA inh HTS: -42; CFTR F508del cor: -1; S100A4 inh HTS: -4; SIRT5 inh: 2

How did CN1N=C2c3ccccc3CCCC2C1c1ccc(F)cc1 (stereo not given) do in these assays?
ERAP1 inh: 5; rRNA inh HTS: -40*; S100A4 inh HTS: 8; SIRT5 inh: -1

What do the screens show for `Cc1ccc(Nc2nc(NCCO)nc(N3CCCC3)n2)cc1`?
ERAP1 inh: 0; rRNA inh HTS: -8; CFTR F508del cor: 2; S100A4 inh HTS: -3

What do the screens show for `O=C(O)CC/C(=C\c1ccc(N2CCCC2)c([N+](=O)[O-])c1)c1nc2ccccc2s1`?
ERAP1 inh: -2; rRNA inh HTS: -40*; CFTR F508del cor: -1; S100A4 inh HTS: 5; SIRT5 inh: 1

What do the screens show for `COc1ccc(CCN(C)C2CCCN(S(=O)(=O)N(C)C)C2)cc1OC` (stereo not given)?
ERAP1 inh: -1; rRNA inh HTS: 8; CFTR F508del cor: -1; S100A4 inh HTS: 1; SIRT5 inh: 15*

Results for CC(=O)N1CC(=O)N2[C@@H](CO)[C@H](c3ccc(-c4ccc(C(=O)N(C)C)cc4)cc3)[C@@H]2C1 ?
rRNA inh HTS: -1; CFTR F508del cor: -4; S100A4 inh HTS: 2; SIRT5 inh: 23*

What do the screens show for `COc1ccccc1N1CCN(C(=O)c2ccc(-c3ccc(Cl)cc3)o2)CC1`?
ERAP1 inh: 1; rRNA inh HTS: -26; CFTR F508del cor: 9.4*; S100A4 inh HTS: 1; SIRT5 inh: 4

How did CN1CCN(C(=O)C[C@H]2C=C[C@H](NC(=O)Cc3ccccn3)[C@H](CO)O2)CC1 do in these assays?
ERAP1 inh: 2; rRNA inh HTS: 1; CFTR F508del cor: 0; S100A4 inh HTS: 13; SIRT5 inh: 3

Results for COc1cc(/C=C(\C#N)C(=O)N2CCc3ccccc32)ccc1O ?
ERAP1 inh: 2; rRNA inh HTS: -33*; CFTR F508del cor: -1; S100A4 inh HTS: -7; SIRT5 inh: 2

How did O=C(CCN1CCCCC1)NCC[C@H]1CC[C@@H](NC(=O)C2CC2)[C@H](CO)O1 do in these assays?
ERAP1 inh: 1; rRNA inh HTS: 2; CFTR F508del cor: -2; S100A4 inh HTS: 3; SIRT5 inh: 0

What do the screens show for `Cc1oc2ccc(O)cc2c1C(=O)c1ccc(Br)cc1`?
ERAP1 inh: -1; rRNA inh HTS: -23*; CFTR F508del cor: 1; S100A4 inh HTS: 0; SIRT5 inh: -3

How did CCOc1ccc(NC(=O)CN(c2ccc([N+](=O)[O-])cc2)S(=O)(=O)c2ccccc2)cc1 do in these assays?
ERAP1 inh: 1; rRNA inh HTS: -2; CFTR F508del cor: 15*; S100A4 inh HTS: -2; SIRT5 inh: 6

What do the screens show for `Cc1ccc2oc(=O)n(CCOc3ccccc3)c2c1`?
ERAP1 inh: 1; rRNA inh HTS: 18; CFTR F508del cor: -3; S100A4 inh HTS: -1; SIRT5 inh: -1

Results for COc1ccc(NC(=O)/C=C/c2ccccc2[N+](=O)[O-])c(OC)c1 ?
ERAP1 inh: -1; rRNA inh HTS: -23*; S100A4 inh HTS: 0; SIRT5 inh: -2
